Among the data in ChEMBL document CHEMBL1149130, “Synthesis and biological evaluation of novel chloroethylaminoanthraquinones with potent cytotoxic activity against cisplatin-resistant tumor cells” (J Med Chem, 2004) are IC50 and RF values, retold here.

In assay [1] the test system is A2780. Description: Growth inhibition against A2780 cisplatin resistant wild-type ovarian cell lines. As to conditions: Homo sapiens. It is filed as functional, cell-based. In short, it runs like this: (§1)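 Cells in exponential growth (5 × 10⁴ cells/mL) were exposed to compound freshly dissolved in DMSO for 24 h at 37 °C. Drug medium was then replaced with fresh medium, followed by 3 days of growth. Viability was read by sulforhodamine B staining. IC50 is the concentration giving a 50% reduction in SRB colour formation.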

In assay [2] the test system is A2780. Description: Growth inhibition against A2780 wild-type ovarian cell lines. It is filed as functional, cell-based. As to conditions: Homo sapiens. In outline:
as §1

Assay [3] has as its system CH1. Briefly: Growth inhibition against CH-1 wild-type ovarian cell lines. It counts as functional, cell-based. As to conditions: Homo sapiens. In outline: as §1
Assay [4] relates to SK-OV-3. Briefly: Growth inhibition against SKOV3 wild-type ovarian cell lines. It is filed as functional, cell-based. As to conditions: Homo sapiens. In outline:
as §1

The species named for the next assay is Homo sapiens. Briefly: Resistance factor (IC50 in the resistant cell line/IC50 in the parent cell line). It counts as functional.
Assay [5] concerns CH1. Briefly: Growth inhibition against CH-1 cisplatin resistant wild-type ovarian cell lines. It counts as functional, cell-based, Homo sapiens. In short, it runs like this: as §1
Assay [6] relates to CH1. Briefly: Compound was evaluated for growth inhibition against CH1cisR wild-type ovarian cell lines. As to conditions: Homo sapiens. It counts as functional, cell-based. In short, it runs like this: (§2)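 Cells kept as in earlier work; exponentially growing cultures (5 × 10⁴ cells/mL) given compound freshly dissolved in DMSO, 24 h at 37 °C. Drug medium then replaced with fresh medium, followed by 3 day growth. Viability by sulforhodamine B staining; IC50 taken as concentration giving 50% reduction in SRB colour formation.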

Assay [7] deals with SK-OV-3. Briefly: Compound was evaluated for growth inhibition against SKOV3 wild-type ovarian cell lines. It counts as functional, cell-based. As to conditions: Homo sapiens. In outline: as §2

pIC50: −log10 of the molar value.

In the case of `O=C1c2ccccc2C(=O)c2c(NCCCN(CCCl)CCCl)ccc(NCCCN(CCCl)CCCl)c21`, the pIC50 with A2780 [1] was 7.28; in the assay with A2780 [2], 7.51; with CH1 [3], 7.52; with SK-OV-3 [4] it was 6.72; in the assay on CH1 [5] (Homo sapiens, CH1), 6.96. For the same compound, the RF in the assay filed under Homo sapiens was determined as 3.7.
In the case of `CN(CCO)CCNc1cccc2c1C(=O)c1ccccc1C2=O`, the pIC50 is 5.38 with A2780 [1]; 5.47 in the assay on A2780 [2]; 5.54 in the assay on CH1 [3]; 4.89 in the assay with SK-OV-3 [4]; 5.55 in the assay with CH1 [5] (Homo sapiens, CH1). Besides, the RF in the assay filed under Homo sapiens is 1; in the assay filed under Homo sapiens (Homo sapiens), 1.2.
`CN(CCCl)CCNc1ccc(NCCN(C)CCCl)c2c1C(=O)c1c(O)ccc(O)c1C2=O`: the pIC50 is 7.62 in the assay with A2780 [1]; 8.05 with A2780 [2]; 8.15 with CH1 [3]; 7.00 with SK-OV-3 [4]; 7.85 with CH1 [5] (Homo sapiens, CH1). Also, the RF in the assay filed under Homo sapiens was 1.9; in the assay listed under Homo sapiens (Homo sapiens), 2.7.
On to `O=C1c2c(O)ccc(O)c2C(=O)c2c(NCCN(CCCl)CCCl)ccc(NCCN(CCCl)CCCl)c21`, for which the pIC50 was 6.77 in the assay on A2780 [1]; 6.92 in the assay on A2780 [2]; 7.27 in the assay with CH1 [3]; 5.84 in the assay with SK-OV-3 [4]; 6.96 with CH1 [5] (Homo sapiens, CH1). Further, the RF turned out to be 2 in the assay listed under Homo sapiens and 1.4 in the assay listed under Homo sapiens (Homo sapiens).
As for `O=C1c2ccccc2C(=O)c2c(NCCN(CCO)CCO)ccc(NCCN(CCO)CCO)c21`, the negative-log IC50 (pIC50) in the assay with A2780 [1] is 5.46; with A2780 [2], 5.48; with CH1 [3], 5.41; in the assay on CH1 [6], 5.48; with SK-OV-3 [7] it was 4.74. The RF in the assay listed under Homo sapiens came out at 0.8; in the assay listed under Homo sapiens (Homo sapiens) it was 1.1.
Consider `O=C1c2ccccc2C(=O)c2c(NCCCN(CCCl)CCCl)cccc21`, for which the pIC50 in the assay on A2780 [1] was 6.19; in the assay on A2780 [2], 6.39; with CH1 [3], 6.73; with SK-OV-3 [4], 5.72; in the assay with CH1 [5] (Homo sapiens, CH1), 6.26. Further, the RF is 2.9 in the assay filed under Homo sapiens and 1.6 in the assay listed under Homo sapiens (Homo sapiens).
Regarding `CN(CCCl)CCNc1cccc2c1C(=O)c1ccccc1C2=O`, the pIC50 in the assay on A2780 [1] is 5.10; in the assay with A2780 [2], 5.34; in the assay on CH1 [3], 5.60; in the assay with SK-OV-3 [4], 4.87; with CH1 [5] (Homo sapiens, CH1) it was 5.51. In addition, the results for the RF in the assay listed under Homo sapiens and in the assay listed under Homo sapiens (Homo sapiens) were 1.2 and 1.7, respectively.
On to `CN(CCO)CCCNc1cccc2c1C(=O)c1ccccc1C2=O`, for which the pIC50 in the assay on A2780 [1] was 5.48; in the assay on A2780 [2], 5.51; in the assay with CH1 [3], 5.59; in the assay with SK-OV-3 [4], 4.94; in the assay with CH1 [5] (Homo sapiens, CH1), 5.59. The RF in the assay filed under Homo sapiens came to 1; in the assay listed under Homo sapiens (Homo sapiens), 1.1.
Take `CN(CCO)CCNc1ccc(NCCN(C)CCO)c2c1C(=O)c1ccccc1C2=O`: the pIC50 is 6.24 with A2780 [1]; 6.14 with A2780 [2]; 6.17 in the assay with CH1 [3]; 5.48 in the assay on SK-OV-3 [4]; 6.10 with CH1 [5] (Homo sapiens, CH1). Besides, the RF in the assay filed under Homo sapiens was determined as 1.2; in the assay listed under Homo sapiens (Homo sapiens) it was 0.8.
Take `O=C1c2c(O)ccc(O)c2C(=O)c2c(NCCCN(CCO)CCO)ccc(NCCCN(CCO)CCO)c21`: the pIC50 was 6.13 in the assay with A2780 [1]; 6.17 in the assay with A2780 [2]; 6.24 in the assay with CH1 [3]; 5.61 with SK-OV-3 [4]; 6.11 in the assay with CH1 [5] (Homo sapiens, CH1). Further, the RF in the assay filed under Homo sapiens was determined as 1.3; in the assay listed under Homo sapiens (Homo sapiens), 1.1.
Consider `CN(CCCl)CCNc1ccc(NCCN(C)CCCl)c2c1C(=O)c1ccccc1C2=O`, for which the pIC50 in the assay on A2780 [1] is 6.45; in the assay on A2780 [2] it was 6.87; in the assay on CH1 [3] it was 6.96; with SK-OV-3 [4], 6.11; in the assay on CH1 [5] (Homo sapiens, CH1) it was 6.84. The RF in the assay filed under Homo sapiens stood at 1.3; in the assay listed under Homo sapiens (Homo sapiens), 2.6.
On to `CN(C)CCNc1ccc(NCCN(CCO)CCO)c2c1C(=O)c1c(O)ccc(O)c1C2=O`, for which the pIC50 was 7.89 in the assay with A2780 [1]; 7.89 in the assay with A2780 [2]; 7.52 in the assay on CH1 [3]; 6.59 in the assay on SK-OV-3 [4]; 7.34 in the assay with CH1 [5] (Homo sapiens, CH1). The results for the RF in the assay filed under Homo sapiens and in the assay filed under Homo sapiens (Homo sapiens) were 1.6 and 1, respectively.
For `CN(CCO)CCNc1ccc(NCCN(C)CCO)c2c1C(=O)c1c(O)ccc(O)c1C2=O`, the pIC50 with A2780 [1] is 8.40; in the assay on A2780 [2] it was 8.40; in the assay on CH1 [3], 8.10; in the assay with SK-OV-3 [4], 4.96; with CH1 [5] (Homo sapiens, CH1), 7.66. Further, the RF in the assay listed under Homo sapiens stood at 2.6.
As to `O=C1c2ccccc2C(=O)c2c(NCCCN(CCO)CCO)ccc(NCCCN(CCO)CCO)c21`, the pIC50 in the assay on A2780 [1] was 5.47; in the assay on A2780 [2], 5.46; with CH1 [3] it was 5.66; in the assay on CH1 [6] it was 5.62; in the assay with SK-OV-3 [7], 5.17. Also, the RF came out at 1.1 in the assay listed under Homo sapiens and 1 in the assay filed under Homo sapiens (Homo sapiens).
`CN(CCCl)CCCNc1cccc2c1C(=O)c1ccccc1C2=O`: the pIC50 is 5.57 with A2780 [1]; 5.57 with A2780 [2]; 5.84 in the assay with CH1 [3]; 4.97 in the assay on SK-OV-3 [4]; 5.89 in the assay on CH1 [5] (Homo sapiens, CH1). The RF in the assay filed under Homo sapiens stood at 0.9; in the assay listed under Homo sapiens (Homo sapiens), 1.
Consider `O=C1c2ccccc2C(=O)c2c(NCCN(CCCl)CCCl)ccc(NCCN(CCCl)CCCl)c21`, for which the pIC50 in the assay on A2780 [1] was 7.02; with A2780 [2], 7.29; in the assay on CH1 [3], 7.11; with SK-OV-3 [4], 6.07; with CH1 [5] (Homo sapiens, CH1), 7.04. Moreover, the RF was found to be 1.2 in the assay listed under Homo sapiens and 1.9 in the assay listed under Homo sapiens (Homo sapiens).
As for `CN(C)CCNc1ccc(NCCN(CCCl)CCCl)c2c1C(=O)c1c(O)ccc(O)c1C2=O`, the pIC50 in the assay on A2780 [1] is 7.72; in the assay with A2780 [2], 7.80; with CH1 [3] it was 7.74; with SK-OV-3 [4] it was 6.81; in the assay with CH1 [5] (Homo sapiens, CH1), 7.72. The figures for the RF in the assay filed under Homo sapiens and in the assay filed under Homo sapiens (Homo sapiens) were 1 and 1.2, respectively.
On to `CN(C)CCNc1ccc(NCCN(C)CCO)c2c1C(=O)c1c(O)ccc(O)c1C2=O`, for which the negative logarithm of the IC50 (pIC50) in the assay on A2780 [1] is 8.30; in the assay with A2780 [2], 8.30; in the assay on CH1 [3] it was 7.62; in the assay with SK-OV-3 [4], 6.52; in the assay on CH1 [5] (Homo sapiens, CH1) it was 7.35. In addition, the values for the RF in the assay listed under Homo sapiens and in the assay filed under Homo sapiens (Homo sapiens) were 1.9 and 1, respectively.
Take `O=C1c2c(O)ccc(O)c2C(=O)c2c(NCCN(CCO)CCO)ccc(NCCN(CCO)CCO)c21`: the pIC50 was 6.94 in the assay with A2780 [1]; 7.09 in the assay with A2780 [2]; 6.52 in the assay on CH1 [3]; 5.82 with SK-OV-3 [4]; 6.43 in the assay with CH1 [5] (Homo sapiens, CH1). Besides, the RF is 1.2 in the assay filed under Homo sapiens and 1.4 in the assay listed under Homo sapiens (Homo sapiens).
On to `O=C1c2c(O)ccc(O)c2C(=O)c2c(NCCCN(CCCl)CCCl)ccc(NCCCN(CCCl)CCCl)c21`, for which the pIC50 was 7.42 with A2780 [1]; 7.55 in the assay on A2780 [2]; 7.60 in the assay with CH1 [3]; 6.73 in the assay with SK-OV-3 [4]; 7.46 in the assay with CH1 [5] (Homo sapiens, CH1). Besides, in the assay filed under Homo sapiens (Homo sapiens), the RF is 1.4.
Take `O=C(O)CCCc1ccc(N(CCCl)CCCl)cc1` [CHLORAMBUCIL]: the pIC50 with A2780 [1] is 4.28; with CH1 [3] it was 5.48; in the assay on SK-OV-3 [4], 4.46; with CH1 [5] (Homo sapiens, CH1), 5.10. Also, the RF in the assay listed under Homo sapiens is 2.4.
In the case of CISPLATIN, the negative-log IC50 (pIC50) in the assay with CH1 [5] (ch1) was 6.19.

Usually pIC50 stands for the IC50 on a negative log10 scale, so that one unit is a factor of ten.
